Data: ChEMBL document CHEMBL1122293, “Synthesis, evaluation of chemical reactivity, and murine antineoplastic activity of 2-hydroxy-5-(3,4-dichlorophenyl)-6,7-bis(hydroxymethyl)-2,3-dihydro-1H- pyrrolizine bis(2-propylcarbamate) and 2-acyloxy derivatives as potential water-soluble prodrugs” (J Med Chem, 1983)
Values after ≈ are worked out from the molar mass of the structure shown.

Tests used:
[1] = test system: B16; assay: No. of cures on day 60 at 5 mg/kg (ip) against B16 melanocarcinoma in mice; type: functional, Mus musculus
In short: (§1)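 Female BDF1 mice given ip 0.5 mL of tumor brei (1.0 g tissue per 10 mL). Nine daily ip doses beginning 24 h later, as Klucel suspensions or a water/Tween-80 suspension. Acute toxicity scored day 5; survival read day 60. Cures counted per 10-animal group at day 60; weight difference reported as treated minus control (g).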

[2] = test system: P388; assay: Median survival time of test animals compared to controls at 5 mg/kg (ip) against P388 Lymphocytic Leukemia in mice; type: functional, Mus musculus
In short: (§2)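 P388 leukemia cells were given ip to male CDF1 mice. Dosing started 24 h later: nine daily ip doses given as suspensions in Klucel (hydroxypropylcellulose) or in water. Toxicity day was day 5 and evaluation was on day 30. The value is % T/C of median survival time against untreated controls, with a parallel positive-control arm.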

[3] = test system: P388; assay: Log of the tumor cell population at the end of treatment at 40 mg/kg (ip) against P388 Lymphocytic Leukemia in mice; type: functional, Mus musculus
[4] = test system: P388; assay: Log of the tumor cell population at the end of treatment at 20 mg/kg (ip) against P388 Lymphocytic Leukemia in mice; type: functional, Mus musculus
[5] = test system: P388; assay: Weight difference at 10 mg/kg (ip)against P388 Lymphocytic Leukemia in mice; type: functional, Mus musculus
In short: (§3)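 Male CDF1 mice inoculated ip with P388 leukemia cells. Nine daily ip doses beginning 24 h later, as suspensions in Klucel or water. Acute toxicity evaluated day 5. Weight difference reported as treated minus control (g).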

[6] = test system: P388; assay: Weight difference at 2.5 mg/kg (ip)against P388 Lymphocytic Leukemia in mice; type: functional, Mus musculus; in short: as §3
[7] = test system: P388; assay: Log of the tumor cell population at the end of treatment at 10 mg/kg (ip) against P388 Lymphocytic Leukemia in mice; type: functional, Mus musculus
[8] = test system: B16; assay: Median survival time of test animals compared to controls at 80 mg/kg (ip) against B16 melanocarcinoma in mice; type: functional, Mus musculus
In short: (§4)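 Female BDF1 mice received B16 tumor brei ip (0.5 mL of 1.0 g tissue per 10 mL). From 24 h later they got nine daily ip doses, suspended in Klucel or water/Tween-80. Acute toxicity was assessed on day 5 and survival was evaluated on day 60. The value is median survival as % T/C, with 10 mice per group and a positive control run in parallel.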

[9] = test system: B16; assay: No. of cures on day 60 at 10 mg/kg (ip) against B16 melanocarcinoma in mice; type: functional, Mus musculus; in short: as §1
[10] = test system: B16; assay: No. of cures on day 60 at 20 mg/kg (ip) against B16 melanocarcinoma in mice; type: functional, Mus musculus; in short: as §1
[11] = test system: B16; assay: Weight difference at 80 mg/kg (ip) against B16 melanocarcinoma in mice; type: functional, Mus musculus; in short: as §1
[12] = test system: P388; assay: Median survival time of test animals compared to controls at 2.5 mg/kg (ip) against P388 Lymphocytic Leukemia in mice; type: functional, Mus musculus
In short: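 P388 leukemia cells given ip to male CDF1 mice; ip dosing began 24 h later, nine daily doses, as suspensions in Klucel (hydroxypropylcellulose) or water. Acute toxicity checked on day 5. Survival read on day 30 as median survival time of treated versus control mice (% T/C). Weight difference is treated minus control, in grams.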

[13] = test system: B16; assay: Median survival time of test animals compared to controls at 5 mg/kg (ip) against B16 melanocarcinoma in mice; type: functional, Mus musculus; in short: as §4
[14] = test system: B16; assay: Median survival time of test animals compared to controls at 40 mg/kg (ip) against B16 melanocarcinoma in mice; type: functional, Mus musculus; in short: as §4
[15] = test system: P388; assay: Log of the tumor cell population at the end of treatment at 5 mg/kg (ip) against P388 Lymphocytic Leukemia in mice; type: functional, Mus musculus
[16] = Water solubility of the compound; type: ADME; details: read-out: S
In short: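 Excess bis(carbamate) (30-60 mg) in 2 mL distilled water, vortexed 10 min, filtered through Teflon wool and diluted. UV absorbance read at 291 nm. Concentration from a linear Beer's law calibration made with a salt standard (r = 0.998).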

[17] = test system: B16; assay: No. of cures on day 60 at 80 mg/kg (ip) against B16 melanocarcinoma in mice; type: functional, Mus musculus; in short: as §1
[18] = test system: B16; assay: Weight difference at 5 mg/kg (ip)against B16 melanocarcinoma in mice; type: functional, Mus musculus; in short: as §1
[19] = test system: P388; assay: Median survival time of test animals compared to controls at 20 mg/kg (ip) against P388 Lymphocytic Leukemia in mice; type: functional, Mus musculus; in short: as §2
[20] = test system: B16; assay: Weight difference at 10 mg/kg (ip)against B16 melanocarcinoma in mice; type: functional, Mus musculus; in short: as §1
[21] = test system: P388; assay: Log of the tumor cell population at the end of treatment at 80 mg/kg (ip) against P388 Lymphocytic Leukemia in mice; type: functional, Mus musculus
[22] = test system: P388; assay: Weight difference at 20 mg/kg (ip)against P388 Lymphocytic Leukemia in mice; type: functional, Mus musculus; in short: as §3
[23] = test system: B16; assay: Median survival time of test animals compared to controls at 20 mg/kg (ip) against B16 melanocarcinoma in mice; type: functional, Mus musculus; in short: as §4
[24] = test system: B16; assay: Weight difference at 20 mg/kg (ip)against B16 melanocarcinoma in mice; type: functional, Mus musculus; in short: as §1
[25] = test system: B16; assay: Median survival time of test animals compared to controls at 10 mg/kg (ip) against B16 melanocarcinoma in mice; type: functional, Mus musculus; in short: as §4
[26] = test system: P388; assay: Median survival time of test animals compared to controls at 80 mg/kg (ip) against P388 Lymphocytic Leukemia in mice; type: functional, Mus musculus; in short: as §2
[27] = test system: B16; assay: No. of cures on day 60 at 40 mg/kg (ip) against B16 melanocarcinoma in mice; type: functional, Mus musculus; in short: as §1
[28] = test system: B16; assay: Weight difference at 40 mg/kg (ip)against B16 melanocarcinoma in mice; type: functional, Mus musculus; in short: as §1
[29] = test system: P388; assay: Weight difference at 80 mg/kg (ip)against P388 Lymphocytic Leukemia in mice; type: functional, Mus musculus; in short: as §3
[30] = test system: P388; assay: Weight difference at 5 mg/kg (ip)against P388 Lymphocytic Leukemia in mice; type: functional, Mus musculus; in short: as §3
[31] = test system: P388; assay: Weight difference at 40 mg/kg (ip)against P388 Lymphocytic Leukemia in mice; type: functional, Mus musculus; in short: as §3
[32] = test system: P388; assay: Median survival time of test animals compared to controls at 40 mg/kg (ip) against P388 Lymphocytic Leukemia in mice; type: functional, Mus musculus; in short: as §2
[33] = test system: P388; assay: Median survival time of test animals compared to controls at 10 mg/kg (ip) against P388 Lymphocytic Leukemia in mice; type: functional, Mus musculus; in short: as §2
[34] = Half life was determined

CC(C)NC(=O)OCc1c(COC(=O)NC(C)C)c(-c2ccc(Cl)c(Cl)c2)n2c1CC(OC(=O)CN(C)C)C2 (stereo not given)
Cures [1]: 0 | T/C [2]: 117% | Log cell kill [3]: -1.41 | Log cell kill [4]: -1.37 | Weight change [5]: -2 g | Weight change [6]: 0.1 g | Log cell kill [7]: -1.61 | T/C [8]: <100% | Cures [9]: 0 | Cures [10]: 0 | Weight change [11]: -1.5 g | Log cell kill [12]: -1.96 | T/C [12]: 101% | T/C [13]: 106% | T/C [14]: 174% | Log cell kill [15]: -1.76 | solubility [16]: 19.6 µM (≈ 11.4 µg/mL) | Cures [17]: 0 | Weight change [18]: 0.2 g | T/C [19]: 146% | Weight change [20]: 0.2 T-C | Log cell kill [21]: -1.84 | Weight change [22]: -1.9 g | T/C [23]: 152% | Weight change [24]: 0.5 g | T/C [25]: 152% | T/C [26]: 110% | Cures [27]: 1 | Weight change [28]: -0.8 g | Weight change [29]: -3.4 g | Weight change [30]: -1.3 g | Weight change [31]: -3.1 g | T/C [32]: 144% | T/C [33]: 128% | half-life [34]: 4.13 h
